According to ChEMBL document CHEMBL5058577, “EUbOPEN Chemogenomics Library 2 (Multiplex)” (2022):

Test system: U2OS
Assay: Multiplex assay against U2OS
Assay type: toxicity, cell-based
Conditions: human
How it was run: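 Live cells were stained at seeding with Hoechst33342, BioTracker Green Microtubule Cytoskeleton Dye, MitoTracker Red and Annexin V Alexa Fluor 680, then imaged on a CQ1 microscope at 37°C and 5% CO2 after compound addition. CellPathfinder machine-learning gating split cells into Hoechst high-intensity objects or normal cells. Normal cells were split into healthy, pyknosed or fragmented nuclei, and pyknosed cells into mitotic or apoptotic. Tubulin, mitochondrial-mass and membrane-permeability phenotypes are per cents of healthy-nucleus cells.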

[1] = 12 h, 1 µM, compound concentration 1 uM, replicate 1
[2] = 12 h, 1 µM, compound concentration 1 uM, replicate 2
[3] = 12 h, 10 µM, compound concentration 10 uM, replicate 1
[4] = 12 h, 10 µM, compound concentration 10 uM, replicate 2
[5] = 24 h, 1 µM, compound concentration 1 uM, replicate 1
[6] = 24 h, 1 µM, compound concentration 1 uM, replicate 2
[7] = 24 h, 10 µM, compound concentration 10 uM, replicate 1
[8] = 24 h, 10 µM, compound concentration 10 uM, replicate 2
[9] = 48 h, 1 µM, compound concentration 1 uM, replicate 1
[10] = 48 h, 1 µM, compound concentration 1 uM, replicate 2
[11] = 48 h, 10 µM, compound concentration 10 uM, replicate 1
[12] = 48 h, 10 µM, compound concentration 10 uM, replicate 2

**Q.** With `CN1CCN2c3ncccc3Cc3ccccc3C2C1` (stereo not drawn) [MIRTAZAPINE] as the molecule, how does the “Population Apoptotic (%)” value [1] read?
**A.** 82%

**Q.** What about the “Population Fragmented Nuclei (%)” value [1] of the same molecule?
**A.** 21%

**Q.** What about the “Population Healthy Nuclei (%)” value [1] of the same molecule?
**A.** 67%

**Q.** And the “Population Hoechst High Intensity Objects (%)” value [1]?
**A.** 1%

**Q.** What about the “Population Membrane Permeable-Phenotype (%)” value [1] of the same molecule?
**A.** 3%

**Q.** And the “Population Mitochondria Different-Phenotype (%)” value [1]?
**A.** 1%

**Q.** What about the “Population Mitotic Cells (%)” value [1] of the same molecule?
**A.** 17%

**Q.** What about the “Population Normal (%)” value [1] of the same molecule?
**A.** 99%

**Q.** And the “Population Pyknosed Nuclei (%)” value [1]?
**A.** 11%

**Q.** And the “Population Tubulin-Different-Phenotype (%)” value [1]?
**A.** 2%

**Q.** What about the “Total Cell Count” value [1] of the same molecule?
**A.** 301

**Q.** And the “Population Apoptotic (%)” value [2]?
**A.** 100%

**Q.** What about the “Population Healthy Nuclei (%)” value [2] of the same molecule?
**A.** 72%

**Q.** What about the “Population Membrane Permeable-Phenotype (%)” value [2] of the same molecule?
**A.** 5%

**Q.** And the “Population Mitochondria Different-Phenotype (%)” value [2]?
**A.** 6%

**Q.** What about the “Population Mitotic Cells (%)” value [2] of the same molecule?
**A.** 0%

**Q.** What about the “Population Normal (%)” value [2] of the same molecule?
**A.** 98%

**Q.** And the “Population Pyknosed Nuclei (%)” value [2]?
**A.** 6%

**Q.** And the “Population Tubulin-Different-Phenotype (%)” value [2]?
**A.** 3%

**Q.** What about the “Total Cell Count” value [2] of the same molecule?
**A.** 81

**Q.** What about the “Population Apoptotic (%)” value [3] of the same molecule?
**A.** 73%

**Q.** What about the “Population Fragmented Nuclei (%)” value [3] of the same molecule?
**A.** 19%

**Q.** What about the “Population Healthy Nuclei (%)” value [3] of the same molecule?
**A.** 71%

**Q.** What about the “Population Hoechst High Intensity Objects (%)” value [3] of the same molecule?
**A.** 3%

**Q.** What about the “Population Membrane Permeable-Phenotype (%)” value [3] of the same molecule?
**A.** 6%

**Q.** What about the “Population Mitochondria Different-Phenotype (%)” value [3] of the same molecule?
**A.** 5%

**Q.** And the “Population Mitotic Cells (%)” value [3]?
**A.** 26%

**Q.** What about the “Population Normal (%)” value [3] of the same molecule?
**A.** 96%

**Q.** And the “Population Pyknosed Nuclei (%)” value [3]?
**A.** 8%

**Q.** And the “Population Tubulin-Different-Phenotype (%)” value [3]?
**A.** 6%

**Q.** And the “Total Cell Count” value [3]?
**A.** 266

**Q.** What about the “Population Apoptotic (%)” value [4] of the same molecule?
**A.** 66%

**Q.** What about the “Population Fragmented Nuclei (%)” value [4] of the same molecule?
**A.** 13%

**Q.** What about the “Population Healthy Nuclei (%)” value [4] of the same molecule?
**A.** 82%

**Q.** What about the “Population Membrane Permeable-Phenotype (%)” value [4] of the same molecule?
**A.** 3%

**Q.** And the “Population Mitochondria Different-Phenotype (%)” value [4]?
**A.** 4%

**Q.** What about the “Population Mitotic Cells (%)” value [4] of the same molecule?
**A.** 33%

**Q.** What about the “Population Pyknosed Nuclei (%)” value [4] of the same molecule?
**A.** 3%

**Q.** What about the “Population Tubulin-Different-Phenotype (%)” value [4] of the same molecule?
**A.** 0%

**Q.** And the “Total Cell Count” value [4]?
**A.** 83

**Q.** And the “Population Apoptotic (%)” value [5]?
**A.** 85%

**Q.** And the “Population Fragmented Nuclei (%)” value [5]?
**A.** 15%

**Q.** And the “Population Healthy Nuclei (%)” value [5]?
**A.** 76%

**Q.** And the “Population Hoechst High Intensity Objects (%)” value [5]?
**A.** 2%

**Q.** And the “Population Membrane Permeable-Phenotype (%)” value [5]?
**A.** 5%

**Q.** What about the “Population Mitochondria Different-Phenotype (%)” value [5] of the same molecule?
**A.** 3%

**Q.** What about the “Population Mitotic Cells (%)” value [5] of the same molecule?
**A.** 14%

**Q.** What about the “Population Normal (%)” value [5] of the same molecule?
**A.** 97%

**Q.** What about the “Population Pyknosed Nuclei (%)” value [5] of the same molecule?
**A.** 8%

**Q.** What about the “Population Tubulin-Different-Phenotype (%)” value [5] of the same molecule?
**A.** 2%

**Q.** What about the “Total Cell Count” value [5] of the same molecule?
**A.** 340

**Q.** And the “Population Apoptotic (%)” value [6]?
**A.** 100%

**Q.** What about the “Population Fragmented Nuclei (%)” value [6] of the same molecule?
**A.** 26%

**Q.** What about the “Population Healthy Nuclei (%)” value [6] of the same molecule?
**A.** 63%

**Q.** What about the “Population Hoechst High Intensity Objects (%)” value [6] of the same molecule?
**A.** 3%

**Q.** And the “Population Membrane Permeable-Phenotype (%)” value [6]?
**A.** 3%

**Q.** And the “Population Mitotic Cells (%)” value [6]?
**A.** 0%

**Q.** What about the “Population Normal (%)” value [6] of the same molecule?
**A.** 96%

**Q.** What about the “Population Pyknosed Nuclei (%)” value [6] of the same molecule?
**A.** 10%

**Q.** What about the “Population Tubulin-Different-Phenotype (%)” value [6] of the same molecule?
**A.** 4%

**Q.** And the “Total Cell Count” value [6]?
**A.** 99

**Q.** And the “Population Apoptotic (%)” value [7]?
**A.** 89%

**Q.** And the “Population Fragmented Nuclei (%)” value [7]?
**A.** 18%

**Q.** What about the “Population Healthy Nuclei (%)” value [7] of the same molecule?
**A.** 71%

**Q.** What about the “Population Hoechst High Intensity Objects (%)” value [7] of the same molecule?
**A.** 2%

**Q.** What about the “Population Membrane Permeable-Phenotype (%)” value [7] of the same molecule?
**A.** 4%

**Q.** And the “Population Mitochondria Different-Phenotype (%)” value [7]?
**A.** 2%

**Q.** And the “Population Mitotic Cells (%)” value [7]?
**A.** 10%

**Q.** And the “Population Normal (%)” value [7]?
**A.** 97%

**Q.** What about the “Population Pyknosed Nuclei (%)” value [7] of the same molecule?
**A.** 9%

**Q.** And the “Population Tubulin-Different-Phenotype (%)” value [7]?
**A.** 0%

**Q.** And the “Total Cell Count” value [7]?
**A.** 314

**Q.** And the “Population Apoptotic (%)” value [8]?
**A.** 83%

**Q.** And the “Population Fragmented Nuclei (%)” value [8]?
**A.** 9%

**Q.** What about the “Population Healthy Nuclei (%)” value [8] of the same molecule?
**A.** 85%

**Q.** What about the “Population Hoechst High Intensity Objects (%)” value [8] of the same molecule?
**A.** 0%

**Q.** And the “Population Membrane Permeable-Phenotype (%)” value [8]?
**A.** 5%

**Q.** And the “Population Mitotic Cells (%)” value [8]?
**A.** 16%

**Q.** What about the “Population Normal (%)” value [8] of the same molecule?
**A.** 99%

**Q.** And the “Population Pyknosed Nuclei (%)” value [8]?
**A.** 5%

**Q.** What about the “Population Tubulin-Different-Phenotype (%)” value [8] of the same molecule?
**A.** 5%

**Q.** And the “Total Cell Count” value [8]?
**A.** 108

**Q.** And the “Population Apoptotic (%)” value [9]?
**A.** 83%

**Q.** And the “Population Fragmented Nuclei (%)” value [9]?
**A.** 12%

**Q.** And the “Population Healthy Nuclei (%)” value [9]?
**A.** 76%

**Q.** And the “Population Hoechst High Intensity Objects (%)” value [9]?
**A.** 2%

**Q.** And the “Population Membrane Permeable-Phenotype (%)” value [9]?
**A.** 4%

**Q.** What about the “Population Mitochondria Different-Phenotype (%)” value [9] of the same molecule?
**A.** 2%

**Q.** And the “Population Mitotic Cells (%)” value [9]?
**A.** 16%

**Q.** And the “Population Normal (%)” value [9]?
**A.** 97%

**Q.** And the “Population Pyknosed Nuclei (%)” value [9]?
**A.** 10%

**Q.** What about the “Population Tubulin-Different-Phenotype (%)” value [9] of the same molecule?
**A.** 3%

**Q.** And the “Total Cell Count” value [9]?
**A.** 479

**Q.** What about the “Population Apoptotic (%)” value [10] of the same molecule?
**A.** 92%

**Q.** And the “Population Fragmented Nuclei (%)” value [10]?
**A.** 20%

**Q.** What about the “Population Healthy Nuclei (%)” value [10] of the same molecule?
**A.** 68%

**Q.** And the “Population Hoechst High Intensity Objects (%)” value [10]?
**A.** 4%

**Q.** What about the “Population Membrane Permeable-Phenotype (%)” value [10] of the same molecule?
**A.** 8%

**Q.** And the “Population Mitochondria Different-Phenotype (%)” value [10]?
**A.** 4%

**Q.** And the “Population Mitotic Cells (%)” value [10]?
**A.** 7%

**Q.** And the “Population Normal (%)” value [10]?
**A.** 95%

**Q.** And the “Population Pyknosed Nuclei (%)” value [10]?
**A.** 11%

**Q.** What about the “Population Tubulin-Different-Phenotype (%)” value [10] of the same molecule?
**A.** 1%

**Q.** And the “Total Cell Count” value [10]?
**A.** 132

**Q.** What about the “Population Apoptotic (%)” value [11] of the same molecule?
**A.** 95%

**Q.** And the “Population Fragmented Nuclei (%)” value [11]?
**A.** 15%

**Q.** What about the “Population Healthy Nuclei (%)” value [11] of the same molecule?
**A.** 75%

**Q.** What about the “Population Hoechst High Intensity Objects (%)” value [11] of the same molecule?
**A.** 2%

**Q.** What about the “Population Membrane Permeable-Phenotype (%)” value [11] of the same molecule?
**A.** 7%

**Q.** What about the “Population Mitochondria Different-Phenotype (%)” value [11] of the same molecule?
**A.** 4%

**Q.** And the “Population Mitotic Cells (%)” value [11]?
**A.** 5%

**Q.** And the “Population Normal (%)” value [11]?
**A.** 97%

**Q.** What about the “Population Pyknosed Nuclei (%)” value [11] of the same molecule?
**A.** 9%

**Q.** And the “Population Tubulin-Different-Phenotype (%)” value [11]?
**A.** 5%

**Q.** And the “Total Cell Count” value [11]?
**A.** 435

**Q.** What about the “Population Apoptotic (%)” value [12] of the same molecule?
**A.** 100%

**Q.** And the “Population Fragmented Nuclei (%)” value [12]?
**A.** 12%

**Q.** And the “Population Healthy Nuclei (%)” value [12]?
**A.** 78%

**Q.** And the “Population Membrane Permeable-Phenotype (%)” value [12]?
**A.** 3%

**Q.** What about the “Population Mitochondria Different-Phenotype (%)” value [12] of the same molecule?
**A.** 3%

**Q.** And the “Population Mitotic Cells (%)” value [12]?
**A.** 0%

**Q.** And the “Population Tubulin-Different-Phenotype (%)” value [12]?
**A.** 3%

**Q.** And the “Total Cell Count” value [12]?
**A.** 170
